# High-throughput results as filed in PubChem.
# Most compounds without a hit are left out; they make up all but 11% or so of the library.
# G6PDH CS = L. mesenteroides G6PDH inhibitors, counter-screen for G6PDH-coupled screening assays, biochemical, Leuconostoc mesenteroides enzyme; glucose-6-phosphate dehydrogenase [Leuconostoc mesenteroides]; Purified L. mesenteroides G6PDH, diaphorase/resazurin coupled fluorescence, 45 min; inhibition, % at 5 µM; actives 0.12% (n = 200,000); AID 1020, 2008
# Diaphorase act = compounds boosting diaphorase resazurin reduction – biochemical, uHTS, resorufin fluorescence, counter-screen for diaphorase-coupled primary assays, primary screen | Diaphorase/resazurin coupled assay, 16 min; stronger effect = higher value; 1 = vehicle wells, 0 = NADH-free wells | activation factor at 20 µM | actives 0.005% (n = 190,000);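 active = diaphorase activity raised at least twofold by the compound at 20 µM; inactive = activation factor below 2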
#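 Measured by – red resorufin fluorescence at 544/590 nm excitation/emission · Test system – Clostridium kluyveri diaphorase, purified enzyme · Incubation – reaction time 16 min, room temperature · Buffer or medium – 50 mM HEPES pH 7.4 with 4.542 mM MgCl2, 0.005% Tween 20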
# Diaph inh CS = diaphorase inhibitors and chemical oxidizers, primary screen, counter-screen for diaphorase-coupled primary assays, biochemical, uHTS, resorufin fluorescence; AID 1217, 2008; inhibition, % at 20 µM; actives 0.69% (n = 190,000); diaphorase resazurin-to-resorufin fluorescence, NADH, 16 min; bacterial (C. kluyveri) enzyme, not human;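 active = primary screen inhibition at 20 µM above a set limit, cut at about 50% in these data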;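 note: plate controls were DMSO with full reaction for no effect and wells lacking NADH for full effect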
#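 material = Clostridium kluyveri diaphorase enzyme | amount = 0.14 U/mL diaphorase, enzyme working solution | schedule = incubation 16 min, room temperature | detection = fluorescence of resorufin formed from resazurin, Ex 544/Em 590 nm | benchmarks = positive control minus NADH, DMSO neutral control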
# Lmaj promast = Leishmania major promastigote growth inhibition, primary screen | Leishmania major promastigotes, resazurin fluorescence viability | actives 9% (n = 200,000) | inhibition, % at 10 µM | AID 1063, 2008;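 note: promastigotes grown with compound for 44 hours at 28 °C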
# WT yeast gro inh = growth inhibition of WT strain, primary screen, mitochondrial fusion inhibitor project, WT and mutant strains, chemical genetic; mitochondrial fusion phenotypic screen; inhibition, % at 10 µM; actives 2.1% (n = 190,000); AID 1362, 2008; in the data active = inhibition above about 58%; tested in S. cerevisiae
# * = called active by the depositor; . = no result given. Cut-off read from the data, not from the text of the source, unless noted: active = inhibition above about 50%; inactive = the rest.
SMILES,G6PDH CS,Diaphorase act,Diaph inh CS,Lmaj promast,WT yeast gro inh
O=C1CSC(=S)N1CC1CCCO1 (stereo not drawn),8,0.9,8,81*,-7
Cc1nc2sc(C(c3ccccc3)N3CCN(CCO)CC3)c(O)n2n1 (stereo not drawn),.,.,.,.,20
CCn1c(CCNC(=O)c2ccc(C)cc2)nnc1SCc1ccc(Cl)c(Cl)c1,7,1,-1,5,-9
CCn1c(SCC(=O)NC2CCCc3ccccc32)nnc1-c1ccncc1 (stereo not drawn),-6,0.8,18,-5,-15
COc1nnc(-c2ccc(N3CCCCC3)c(N)c2)c2ccccc12,.,.,.,30,.
Clc1ccc2c(c1)C(N1CCNCC1)Cc1ccccc1S2 (stereo not drawn),-5,1,-2,100*,90
O=C(NCc1ccco1)c1cc(-c2ccccc2)on1,1,0.8,19,-1,60*
CCOC(=O)[C@H]1NN=C(C(=O)OC)[C@@H]1c1ccccc1,10,1.1,-5,-5,-1
O=C(CC1SC(=NCc2ccccc2)NC1=O)Nc1ccccc1 (stereo not drawn),4,1,0,10,-7
COc1ccc(-c2nc(CCNS(=O)(=O)c3ccc4c(c3)OCCO4)cs2)cc1,5,0.7,30,-3,15
O=C(NCCOC12CC3CC(CC(C3)C1)C2)c1cccc(Br)c1,2,0.8,16,94*,42
Cn1c(=O)oc2cc(S(=O)(=O)NCCC(=O)N3CC=C(c4ccccc4)CC3)ccc21,2,0.8,22,6,8
COc1cccc(CNc2ccc(S(N)(=O)=O)cc2)c1OCc1ccccc1F,-7,0.7,25,65*,1
COc1cccc(-c2nn(-c3ccccc3)cc2CN(C)C(C)c2ccon2)c1 (stereo not drawn),25,0.7,28,13,48
COc1ccc(CCn2c(C)cc(C(=O)CCl)c2C)cc1OC,7,0.9,7,89*,-7
O=C(CCCOc1ccc(Cl)cc1Cl)N1CCc2ccccc2C1,5,0.9,10,0,80*
CCC(=O)NNc1ccc(Br)cc1,7,1,-2,20,69*
N#CC1=C(N)NC(SCC(=O)Nc2ccc(Br)cc2)=C(C#N)C12CCCCC2,9,0.8,16,84*,20
CN(C)c1ccc(/C=C(\Cl)c2nc3ccccc3s2)cc1,-21,1,5,5,33
CCNc1nc(SCCOc2ccc(Cl)cc2Cl)nc(N(C)C)n1,-5,0.9,14,56*,64*
CSc1nnc2ccc(-c3ccccn3)nn12,1,1,-3,0,-3
COc1cccc(/C=N/NC(=O)c2ccc(CN3c4cccc5cccc(c45)S3(=O)=O)cc2)c1,4,0.9,8,82*,-11
COc1cc(C(C)=O)ccc1Oc1ncnc2c1cnn2-c1ccc(F)cc1,0,0.9,6,-9,-13
O=C(CN(C(=O)CNC(=O)c1ccco1)c1ccc(Cl)c(Cl)c1)NC1CCCCC1,-3,0.9,6,-11,-12
Cc1ccc(OCc2nnc(SCC(=O)c3ccccc3)n2-c2ccccc2)cc1,3,0.8,23,100*,56
SMILES,G6PDH CS,Diaphorase act,Diaph inh CS,Lmaj promast,WT yeast gro inh
Cc1cc(C)n(C(=O)CNc2ccccc2Cl)n1,11,1.2,-16,-7,-8
Cc1cccc(NC(=O)C2(C)CC3c4ccccc4C2c2ccccc23)c1C (stereo not drawn),0,1,0,71*,33
CCCN(CCC)CCCNc1ccc2nnc(-c3ccc(F)cc3)n2n1,1,0.9,5,59*,-22
CCCCCCC(=O)N=Nc1c(O)[nH]c2ccc([N+](=O)[O-])cc12,7,1,3,78*,20
O=c1oc2ccccc2c(O)c1/C=C1\C=Nc2ccccc21,12,0.9,6,100*,-2
O=C(CCS(=O)(=O)c1cccc2nsnc12)NC1CCCCC1,7,0.9,12,14,13
COc1cc(/C=C2/SC(=S)N(c3c(C)n(C)n(-c4ccccc4)c3=O)C2=O)ccc1O,9,0.9,7,24,12
